Converted amounts (≈) assume the structure as drawn.
Columns and labels:
[1] = tested on: Respiratory syncytial virus; test: Antiviral activity against RSV infected in human HeLa cells assessed as inhibition of virus-induced cytopathicity after 3 days; type: functional, organism-based; settings: 72 h
Outline: (§1)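 Confluent cell monolayers infected with 100 CCID50 virus; after 2 h adsorption at 37 °C, virus removed and serial compound dilutions added (DMSO stocks 10 mg/ml). Incubated 37 °C for 3 days until complete CPE in untreated virus control. EC50 = concentration protecting 50% of infected cells from viral cytopathogenicity; ">" marks highest concentration tested.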

[2] = tested on: Mammalian orthoreovirus 1; test: Antiviral activity against Reovirus 1 infected in african green monkey Vero cells assessed as inhibition of virus-induced cytopathicity after 3 days; type: functional, organism-based; settings: Mammalian orthoreovirus 1, Vero, 72 h; outline: as §1
Human respirovirus 3 = test: Antiviral activity against Parainfluenza virus type 3 infected in african green monkey Vero cells assessed as inhibition of virus-induced cytopathicity after 3 days; type: functional, organism-based; settings: Human respirovirus 3, Vero, 72 h; outline: as §1
Human alphaherpesvirus 1 [3] = test: Antiviral activity against HSV1 KOS infected in human HEL cells assessed as inhibition of virus-induced cytopathicity after 3 days; type: functional, organism-based; settings: Human alphaherpesvirus 1, KOS, 72 h
Coxsackievirus B4 [4] = test: Antiviral activity against Coxsackievirus B4 infected in african green monkey Vero cells assessed as inhibition of virus-induced cytopathicity after 3 days; type: functional, organism-based; settings: Enterovirus B, 72 h; outline: as §1
[5] = tested on: Vesicular stomatitis virus; test: Antiviral activity against Vesicular stomatitis virus infected in human HeLa cells assessed as inhibition of virus-induced cytopathicity after 3 days; type: functional, organism-based; settings: 72 h
Vaccinia virus = test: Antiviral activity against Vaccinia virus infected in human HEL cells assessed as inhibition of virus-induced cytopathicity after 3 days; type: functional, organism-based; settings: Orthopoxvirus vaccinia, 72 h
Punta Toro virus = test: Antiviral activity against Punta Toro virus infected in african green monkey Vero cells assessed as inhibition of virus-induced cytopathicity after 3 days; type: functional, organism-based; settings: 72 h
Outline: (§2)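 Confluent cell monolayers infected with 100 CCID50 virus; after 2 h adsorption at 37 °C, virus removed and serial compound dilutions added (DMSO stocks 10 mg/ml). Incubated 37 °C for 3 days until complete CPE in untreated virus control.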

[6] = Cytotoxicity against human HeLa cells assessed as minimum cytotoxic concentration required to cause microscopically detectable alteration in normal cell morphology; type: cell-based
Outline: (§3)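 Run in parallel with antiviral assays on uninfected cell cultures; test compounds from 10 mg/ml DMSO stocks in serial dilution. Value is minimum cytotoxic concentration (MCC) producing microscopically detectable alteration of normal cell morphology.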

[7] = tested on: Vesicular stomatitis virus; test: Antiviral activity against Vesicular stomatitis virus infected in human HEL cells assessed as inhibition of virus-induced cytopathicity after 3 days; type: functional, organism-based; settings: 72 h
[8] = Cytotoxicity against african green monkey Vero cells assessed as minimum cytotoxic concentration required to cause microscopically detectable alteration in normal cell morphology; type: cell-based; settings: chlorocebus sabaeus; outline: as §3
Sindbis virus = test: Antiviral activity against Sindbis virus infected in african green monkey Vero cells assessed as inhibition of virus-induced cytopathicity after 3 days postinfection; type: functional, organism-based; settings: 72 h; outline: as §1
[9] = Cytotoxicity against HEL cells assessed as minimum cytotoxic concentration required to cause microscopically detectable alteration in normal cell morphology; type: cell-based; settings: human; outline: as §3
Human alphaherpesvirus 1 [10] = test: Antiviral activity against thymidine kinase-deficient ACV-resistant HSV1 KOS infected in human HEL cells assessed as inhibition of virus-induced cytopathicity after 3 days; type: functional, organism-based; settings: Human alphaherpesvirus 1, KOS, 72 h
Coxsackievirus B4 [11] = test: Antiviral activity against Coxsackievirus B4 infected in human HeLa cells assessed as inhibition of virus-induced cytopathicity after 3 days; type: functional, organism-based; settings: Enterovirus B, 72 h; outline: as §2
Human alphaherpesvirus 2 = test: Antiviral activity against HSV2 G infected in human HEL cells assessed as inhibition of virus-induced cytopathicity after 3 days; type: functional, organism-based; settings: Human alphaherpesvirus 2, strain G, 72 h; outline: as §1

Structure (SMILES) | EC50 [1] | EC50 [2] | EC50 (Human respirovirus 3) | EC50 (Human alphaherpesvirus 1 [3]) | EC50 (Coxsackievirus B4 [4]) | EC50 [5] | EC50 (Vaccinia virus) | EC50 (Punta Toro virus) | MCC [6] | EC50 [7] | MCC [8] | EC50 (Sindbis virus) | MCC [9] | EC50 (Human alphaherpesvirus 1 [10]) | EC50 (Coxsackievirus B4 [11]) | EC50 (Human alphaherpesvirus 2)
O=C1CSC(N2N=C(c3ccc(Br)cc3)CC2c2ccc(OCc3ccccc3)cc2)=N1 (stereo unspecified) | > 100 µg/mL | > 20 µg/mL | > 20 µg/mL | > 20 µg/mL | > 20 µg/mL | > 100 µg/mL | > 20 µg/mL | > 20 µg/mL | > 100 µg/mL | > 20 µg/mL | 100 µg/mL | > 20 µg/mL | 100 µg/mL | > 20 µg/mL | > 100 µg/mL | > 20 µg/mL
NC(=S)N1N=C(c2ccccc2)CC1c1ccc(OCc2ccccc2)cc1 (stereo unspecified) | > 20 µg/mL | > 20 µg/mL | > 20 µg/mL | > 20 µg/mL | > 20 µg/mL | > 20 µg/mL | > 20 µg/mL | > 20 µg/mL | ≥ 20 µg/mL | > 20 µg/mL | 100 µg/mL | > 20 µg/mL | 100 µg/mL | > 20 µg/mL | > 20 µg/mL | > 20 µg/mL
Cc1ccc(-c2csc(N3N=C(c4ccc(Br)cc4)CC3c3ccc(OCc4ccccc4)cc3)n2)cc1 (stereo unspecified) | > 100 µg/mL | > 20 µg/mL | > 20 µg/mL | > 20 µg/mL | > 20 µg/mL | > 100 µg/mL | > 20 µg/mL | > 20 µg/mL | > 100 µg/mL | > 20 µg/mL | 100 µg/mL | > 20 µg/mL | 100 µg/mL | > 20 µg/mL | > 100 µg/mL | > 20 µg/mL
Cc1ccc(-c2csc(N3N=C(c4ccc(Cl)cc4)CC3c3ccc(OCc4ccccc4)cc3)n2)cc1 (stereo unspecified) | > 100 µg/mL | > 20 µg/mL | > 20 µg/mL | > 20 µg/mL | > 20 µg/mL | > 100 µg/mL | > 20 µg/mL | > 20 µg/mL | > 100 µg/mL | > 20 µg/mL | 100 µg/mL | > 20 µg/mL | 100 µg/mL | > 20 µg/mL | > 100 µg/mL | > 20 µg/mL
O=C1CSC(N2N=C(c3ccccc3)CC2c2ccc(OCc3ccccc3)cc2)=N1 (stereo unspecified) | > 20 µg/mL | > 20 µg/mL | > 20 µg/mL | > 20 µg/mL | > 20 µg/mL | > 20 µg/mL | > 20 µg/mL | > 20 µg/mL | 100 µg/mL | > 20 µg/mL | 100 µg/mL | > 20 µg/mL | 100 µg/mL | > 20 µg/mL | > 20 µg/mL | > 20 µg/mL
Cc1ccc(-c2csc(N3N=C(c4ccccc4)CC3c3ccc(OCc4ccccc4)cc3)n2)cc1 (stereo unspecified) | > 100 µg/mL | > 20 µg/mL | > 20 µg/mL | > 100 µg/mL | > 20 µg/mL | > 100 µg/mL | > 100 µg/mL | > 20 µg/mL | > 100 µg/mL | > 100 µg/mL | 100 µg/mL | > 20 µg/mL | > 100 µg/mL | > 100 µg/mL | > 100 µg/mL | > 100 µg/mL
Clc1ccc(-c2csc(N3N=C(c4ccc(Br)cc4)CC3c3ccc(OCc4ccccc4)cc3)n2)cc1 (stereo unspecified) | > 100 µg/mL | > 100 µg/mL | > 100 µg/mL | > 100 µg/mL | > 100 µg/mL | > 100 µg/mL | > 100 µg/mL | > 100 µg/mL | > 100 µg/mL | > 100 µg/mL | > 100 µg/mL | > 100 µg/mL | > 100 µg/mL | > 100 µg/mL | > 100 µg/mL | > 100 µg/mL
Nc1ncnc2c1ncn2C[C@H](O)CO [(S)-DHPA] | > 250 µg/mL | > 250 µg/mL | > 250 µg/mL | – | > 250 µg/mL | > 250 µg/mL | – | > 250 µg/mL | > 250 µg/mL | – | > 250 µg/mL | > 250 µg/mL | – | – | > 250 µg/mL | –
CC(=O)N1N=C(c2ccc(Br)cc2)CC1c1ccc(OCc2ccccc2)cc1 (stereo unspecified) | > 20 µg/mL | > 20 µg/mL | > 20 µg/mL | > 20 µg/mL | > 20 µg/mL | > 20 µg/mL | > 20 µg/mL | > 20 µg/mL | 100 µg/mL | > 20 µg/mL | 100 µg/mL | > 20 µg/mL | 100 µg/mL | > 20 µg/mL | > 20 µg/mL | > 20 µg/mL
NC(=S)N1N=C(c2ccc(Br)cc2)CC1c1ccc(OCc2ccccc2)cc1 (stereo unspecified) | > 20 µg/mL | > 20 µg/mL | > 20 µg/mL | > 20 µg/mL | > 20 µg/mL | > 20 µg/mL | > 20 µg/mL | > 20 µg/mL | 100 µg/mL | > 20 µg/mL | 100 µg/mL | > 20 µg/mL | 100 µg/mL | > 20 µg/mL | > 20 µg/mL | > 20 µg/mL
Nc1ccn(C[C@@H](CO)OCP(=O)(O)O)c(=O)n1.O.O [CIDOFOVIR] | – | – | – | 3 µg/mL | – | – | 10 µg/mL | – | – | > 250 µg/mL | – | – | > 250 µg/mL | 5 µg/mL | – | 5 µg/mL
Nc1nc2c(ncn2COC(CO)CO)c(=O)[nH]1 [GANCICLOVIR] | – | – | – | 0.08 µg/mL (≈ 0.313 µM) | – | – | > 100 µg/mL | – | – | > 100 µg/mL | – | – | > 100 µg/mL | 6 µg/mL (≈ 23.5 µM) | – | 0.08 µg/mL (≈ 0.313 µM)
O=c1[nH]c(=O)n([C@H]2C[C@H](O)[C@@H](CO)O2)cc1/C=C/Br [BRIVUDINE] | – | – | – | 0.08 µg/mL (≈ 0.24 µM) | – | – | 10 µg/mL (≈ 30 µM) | – | – | > 250 µg/mL | – | – | > 250 µg/mL | > 250 µg/mL | – | 126 µg/mL (≈ 378 µM)
NC(=O)c1ncn([C@@H]2O[C@H](CO)[C@@H](O)[C@H]2O)n1 [RIBAVIRIN] | 10 µg/mL (≈ 40.9 µM) | > 250 µg/mL | 45 µg/mL (≈ 184 µM) | > 250 µg/mL | > 250 µg/mL | 29 µg/mL (≈ 119 µM) | 146 µg/mL (≈ 598 µM) | – | > 250 µg/mL | > 250 µg/mL | > 250 µg/mL | > 250 µg/mL | > 250 µg/mL | > 250 µg/mL | – | > 250 µg/mL

Source: ChEMBL document CHEMBL1153616, “Synthesis and antiviral activity of new pyrazole and thiazole derivatives” (Eur J Med Chem, 2009)
